Tests used:
[1] = target: Tyrosine-protein kinase Lyn (Homo sapiens) (UniProt P07948); experiment: Inhibition of human LYN at 10 uM using poly[Glu:Tyr] (4:1) as substrate by [gamma-33P]-ATP assay relative to control
In short: (§1)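 Commercial kinase panel screen at a single concentration of 10 μM. % inhibition was calculated as 100 minus % activity.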

[2] = target: Tyrosine-protein kinase Yes (Homo sapiens) (UniProt P07947); experiment: Inhibition of human YES at 10 uM using poly[Glu:Tyr] (4:1) as substrate by [gamma-33P]-ATP assay relative to control
In short: (§2)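 Kinase-panel profiling (50 oncogenic kinases) run by an outside contract service. The test compound was tested at a single concentration of 10 μM. Percent inhibition was calculated as 100 minus % remaining activity.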

[3] = target: Mitogen-activated protein kinase 8 (Homo sapiens) (UniProt P45983); experiment: Inhibition of human JNK1 at 10 uM using ATF2 as substrate by [gamma-33P]-ATP assay relative to control; in short: as §1
[4] = target: Serine/threonine-protein kinase PAK 4 (Homo sapiens) (UniProt O96013); experiment: Inhibition of human PAK4 at 10 uM using RRRLSFAEPG as substrate by [gamma-33P]-ATP assay relative to control; in short: as §2
[5] = target: Cyclin-dependent kinase 1/cyclin B1 (Homo sapiens) (UniProt P06493+P14635); experiment: Inhibition of human CDK1/cyclinB at 10 uM using Histone H1 as substrate by [gamma-33P]-ATP assay relative to control; type: protein-complex assay; in short: as §1
[6] = target: Proto-oncogene tyrosine-protein kinase ROS (Homo sapiens) (UniProt P08922); experiment: Inhibition of human ROS at 10 uM using KKKSPGEYVNIEFG as substrate by [gamma-33P]-ATP assay relative to control; in short: as §2
Focal adhesion kinase 1 = Focal adhesion kinase 1 (Homo sapiens, UniProt Q05397); experiment: Inhibition of human FAK using poly[Glu:Tyr] (4:1) as substrate by [gamma-33P]-ATP assay
[7] = target: Vascular endothelial growth factor receptor 1 (Homo sapiens) (UniProt P17948); experiment: Inhibition of human FLT1 at 10 uM using poly[Glu:Tyr] (4:1) as substrate by [gamma-33P]-ATP assay relative to control; in short: as §1
[8] = target: Fibroblast growth factor receptor 1 (Homo sapiens) (UniProt P11362); experiment: Inhibition of human FGFR1 at 10 uM using KKKSPGEYVNIEFG as substrate by [gamma-33P]-ATP assay relative to control; in short: as §1
[9] = target: Death-associated protein kinase 1 (Homo sapiens) (UniProt P53355); experiment: Inhibition of human DAPK1 at 10 uM using KKLNRTLSFAEPG as substrate by [gamma-33P]-ATP assay relative to control; in short: as §1
[10] = target: Tyrosine-protein kinase Fyn (Homo sapiens) (UniProt P06241); experiment: Inhibition of human FYN at 10 uM using poly[Glu:Tyr] (4:1) as substrate by [gamma-33P]-ATP assay relative to control; in short: as §1
[11] = target: Muscle, skeletal receptor tyrosine-protein kinase (Homo sapiens) (UniProt O15146); experiment: Inhibition of human MUSK at 10 uM using MBP as substrate by [gamma-33P]-ATP assay relative to control; in short: as §1
[12] = target: Ribosomal protein S6 kinase beta-1 (Homo sapiens) (UniProt P23443); experiment: Inhibition of human RPS6KB1 at 10 uM using KKRNRTLTK as substrate by [gamma-33P]-ATP assay relative to control; in short: as §2
IMR-32 = experiment: Antiproliferative activity against human IMR32 cells after 2 days by spectrophotometric analysis; type: functional; conditions: IMR-32, 48 h
[13] = target: Tyrosine-protein kinase Fgr (Homo sapiens) (UniProt P09769); experiment: Inhibition of human FGR at 10 uM using poly[Glu:Tyr] (4:1) as substrate by [gamma-33P]-ATP assay relative to control; in short: as §1
Tyrosine-protein kinase Fgr (Homo sapiens), sequence (P09769 2-529 limits assumed): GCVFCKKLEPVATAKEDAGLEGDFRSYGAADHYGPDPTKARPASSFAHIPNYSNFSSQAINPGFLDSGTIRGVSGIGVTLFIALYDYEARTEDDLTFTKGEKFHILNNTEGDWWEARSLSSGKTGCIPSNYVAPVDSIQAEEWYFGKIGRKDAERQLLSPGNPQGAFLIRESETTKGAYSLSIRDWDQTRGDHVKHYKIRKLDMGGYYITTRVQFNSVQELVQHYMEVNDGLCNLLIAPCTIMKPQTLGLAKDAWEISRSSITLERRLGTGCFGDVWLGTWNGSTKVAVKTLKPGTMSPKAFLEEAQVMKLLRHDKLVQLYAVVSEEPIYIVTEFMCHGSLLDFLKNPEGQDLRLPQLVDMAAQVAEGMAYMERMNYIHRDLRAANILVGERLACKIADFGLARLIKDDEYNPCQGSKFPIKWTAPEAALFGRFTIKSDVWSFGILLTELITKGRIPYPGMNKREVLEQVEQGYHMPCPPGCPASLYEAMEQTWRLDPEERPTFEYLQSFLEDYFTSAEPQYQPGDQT

[14] = target: RAC-alpha serine/threonine-protein kinase (Homo sapiens) (UniProt P31749); experiment: Inhibition of human AKT1 at 10 uM using KGSGSGRPRTSSFAEG as substrate by [gamma-33P]-ATP assay relative to control; in short: as §1
[15] = target: Proto-oncogene tyrosine-protein kinase Src (Homo sapiens) (UniProt P12931); experiment: Inhibition of human c-SRC at 10 uM using poly[Glu:Tyr] (4:1) as substrate by [gamma-33P]-ATP assay relative to control; in short: as §2
Proto-oncogene tyrosine-protein kinase Src (Homo sapiens), sequence (P12931 2-536 limits assumed): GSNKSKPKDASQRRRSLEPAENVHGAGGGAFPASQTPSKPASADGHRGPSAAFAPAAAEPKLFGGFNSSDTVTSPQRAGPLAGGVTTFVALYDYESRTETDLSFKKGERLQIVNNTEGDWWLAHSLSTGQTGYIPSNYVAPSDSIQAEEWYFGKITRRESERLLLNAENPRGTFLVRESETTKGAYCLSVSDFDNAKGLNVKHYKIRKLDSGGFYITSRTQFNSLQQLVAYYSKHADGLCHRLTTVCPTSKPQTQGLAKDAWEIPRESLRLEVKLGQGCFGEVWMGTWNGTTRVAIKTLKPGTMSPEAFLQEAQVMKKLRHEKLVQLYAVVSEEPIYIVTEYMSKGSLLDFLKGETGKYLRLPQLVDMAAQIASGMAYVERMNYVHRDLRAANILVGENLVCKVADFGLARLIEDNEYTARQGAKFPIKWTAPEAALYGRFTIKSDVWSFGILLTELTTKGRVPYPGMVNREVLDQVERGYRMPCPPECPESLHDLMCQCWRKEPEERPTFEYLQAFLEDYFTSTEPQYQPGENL

[16] = target: Tyrosine-protein kinase Mer (Homo sapiens, UniProt Q12866); experiment: Inhibition of human MER using poly[Glu:Tyr] (4:1) as substrate by [gamma-33P]-ATP assay
[17] = target: Tyrosine-protein kinase JAK1 (Homo sapiens) (UniProt P23458); experiment: Inhibition of human JAK1 at 10 uM using poly[Glu:Tyr] (4:1) as substrate by [gamma-33P]-ATP assay relative to control; in short: as §1
HCT-116 = experiment: Antiproliferative activity against human HCT116 cells after 2 days by spectrophotometric analysis; type: functional; conditions: HCT-116, 48 h
[18] = target: Serine/threonine-protein kinase pim-1 (Homo sapiens) (UniProt P11309); experiment: Inhibition of human PIM1 at 10 uM using KKRNRTLTK as substrate by [gamma-33P]-ATP assay relative to control; in short: as §2
[19] = target: Protein kinase C alpha type (Homo sapiens) (UniProt P17252); experiment: Inhibition of human PKCalpha at 10 uM using ERMRPRKRQGSVRRRV as substrate by [gamma-33P]-ATP assay relative to control; in short: as §2
[20] = target: Epidermal growth factor receptor (Homo sapiens) (UniProt P00533); experiment: Inhibition of human EGFR at 10 uM using poly[Glu:Tyr] (4:1) as substrate by [gamma-33P]-ATP assay relative to control; in short: as §1
Epidermal growth factor receptor (Homo sapiens), sequence (P00533 whole entry): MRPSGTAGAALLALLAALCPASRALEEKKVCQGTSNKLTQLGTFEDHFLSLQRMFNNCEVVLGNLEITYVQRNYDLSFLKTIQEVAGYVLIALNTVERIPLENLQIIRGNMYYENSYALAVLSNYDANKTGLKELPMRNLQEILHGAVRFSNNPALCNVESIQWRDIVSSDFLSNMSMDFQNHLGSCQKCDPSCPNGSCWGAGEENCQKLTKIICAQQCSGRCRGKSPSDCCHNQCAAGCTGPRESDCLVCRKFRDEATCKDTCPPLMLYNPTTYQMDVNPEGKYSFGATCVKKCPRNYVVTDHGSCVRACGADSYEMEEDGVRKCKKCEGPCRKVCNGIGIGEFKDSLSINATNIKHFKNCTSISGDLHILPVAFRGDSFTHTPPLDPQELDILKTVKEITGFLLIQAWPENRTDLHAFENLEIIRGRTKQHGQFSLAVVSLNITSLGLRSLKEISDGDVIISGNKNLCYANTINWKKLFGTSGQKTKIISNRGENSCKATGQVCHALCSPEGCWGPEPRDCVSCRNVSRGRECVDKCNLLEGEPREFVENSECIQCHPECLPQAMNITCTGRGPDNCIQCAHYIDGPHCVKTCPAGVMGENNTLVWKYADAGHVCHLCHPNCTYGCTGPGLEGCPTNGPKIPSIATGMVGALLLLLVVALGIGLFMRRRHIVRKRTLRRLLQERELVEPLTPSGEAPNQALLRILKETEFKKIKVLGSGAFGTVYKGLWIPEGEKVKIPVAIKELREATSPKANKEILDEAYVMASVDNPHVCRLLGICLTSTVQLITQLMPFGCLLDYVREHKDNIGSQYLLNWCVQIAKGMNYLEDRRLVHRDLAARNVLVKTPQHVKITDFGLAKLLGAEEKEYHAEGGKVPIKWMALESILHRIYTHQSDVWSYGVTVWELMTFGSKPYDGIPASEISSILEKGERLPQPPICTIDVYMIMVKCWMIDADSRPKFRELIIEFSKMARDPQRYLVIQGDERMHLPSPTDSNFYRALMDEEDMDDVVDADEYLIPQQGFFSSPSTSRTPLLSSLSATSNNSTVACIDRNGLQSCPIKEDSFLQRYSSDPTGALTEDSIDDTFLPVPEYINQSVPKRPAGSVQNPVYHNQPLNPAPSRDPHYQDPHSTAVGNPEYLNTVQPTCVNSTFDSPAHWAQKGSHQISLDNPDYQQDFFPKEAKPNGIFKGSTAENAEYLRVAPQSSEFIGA

[21] = target: Dual specificity mitogen-activated protein kinase kinase 1 (Homo sapiens) (UniProt Q02750); experiment: Inhibition of human MEK1 at 10 uM using ERK2 (K52R) as substrate by [gamma-33P]-ATP assay relative to control; in short: as §1
[22] = target: Tyrosine-protein kinase Lck (Homo sapiens) (UniProt P06239); experiment: Inhibition of human LCK at 10 uM using poly[Glu:Tyr] (4:1) as substrate by [gamma-33P]-ATP assay relative to control; in short: as §1
[23] = target: Insulin receptor (Homo sapiens) (UniProt P06213); experiment: Inhibition of human IR at 10 uM using poly[Glu:Tyr] (4:1) as substrate by [gamma-33P]-ATP assay relative to control; in short: as §1
Insulin receptor (Homo sapiens), sequence (P06213 28-758 limits assumed): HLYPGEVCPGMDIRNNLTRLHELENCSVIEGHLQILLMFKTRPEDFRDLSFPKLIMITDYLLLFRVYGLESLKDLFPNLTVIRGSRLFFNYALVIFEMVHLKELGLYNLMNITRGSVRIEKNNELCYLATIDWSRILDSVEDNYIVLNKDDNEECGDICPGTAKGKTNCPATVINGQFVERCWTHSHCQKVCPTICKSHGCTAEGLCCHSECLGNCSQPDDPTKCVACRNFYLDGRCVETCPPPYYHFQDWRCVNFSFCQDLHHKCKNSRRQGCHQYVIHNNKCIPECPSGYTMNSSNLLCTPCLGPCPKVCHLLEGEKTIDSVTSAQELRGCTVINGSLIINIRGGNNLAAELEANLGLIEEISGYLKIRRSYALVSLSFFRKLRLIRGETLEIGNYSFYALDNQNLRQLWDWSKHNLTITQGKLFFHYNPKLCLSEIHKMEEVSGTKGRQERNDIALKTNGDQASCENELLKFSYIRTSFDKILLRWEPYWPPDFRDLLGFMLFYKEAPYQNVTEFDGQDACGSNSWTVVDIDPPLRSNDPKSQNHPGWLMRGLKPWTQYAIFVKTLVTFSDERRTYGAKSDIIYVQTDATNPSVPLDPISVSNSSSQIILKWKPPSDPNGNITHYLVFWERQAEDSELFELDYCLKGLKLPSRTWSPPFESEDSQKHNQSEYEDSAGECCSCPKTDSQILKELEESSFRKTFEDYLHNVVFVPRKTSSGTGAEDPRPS
Insulin receptor (Homo sapiens), sequence (P06213 763-1382 limits assumed): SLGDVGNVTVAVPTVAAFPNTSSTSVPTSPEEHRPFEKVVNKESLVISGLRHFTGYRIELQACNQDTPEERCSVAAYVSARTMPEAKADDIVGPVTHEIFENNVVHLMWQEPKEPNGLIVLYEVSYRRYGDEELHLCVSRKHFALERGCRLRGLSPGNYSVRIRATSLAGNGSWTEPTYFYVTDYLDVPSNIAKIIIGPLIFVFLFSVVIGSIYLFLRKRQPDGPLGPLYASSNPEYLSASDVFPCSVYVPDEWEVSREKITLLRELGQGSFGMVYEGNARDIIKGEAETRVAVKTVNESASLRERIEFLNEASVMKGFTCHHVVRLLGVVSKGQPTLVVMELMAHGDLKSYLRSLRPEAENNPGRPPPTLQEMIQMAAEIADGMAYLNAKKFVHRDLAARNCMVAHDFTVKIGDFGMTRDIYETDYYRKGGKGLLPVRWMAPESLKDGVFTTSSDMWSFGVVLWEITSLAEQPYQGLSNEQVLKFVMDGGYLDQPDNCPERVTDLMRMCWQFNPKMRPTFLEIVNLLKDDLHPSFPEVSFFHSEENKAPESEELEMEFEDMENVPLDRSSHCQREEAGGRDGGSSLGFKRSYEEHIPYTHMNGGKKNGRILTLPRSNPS

[24] = target: Serine/threonine-protein kinase B-raf (Homo sapiens) (UniProt P15056); experiment: Inhibition of human BRAF at 10 uM using MEK1 (K97R) as substrate by [gamma-33P]-ATP assay relative to control; in short: as §1
Serine/threonine-protein kinase B-raf (Homo sapiens), sequence (P15056 whole entry): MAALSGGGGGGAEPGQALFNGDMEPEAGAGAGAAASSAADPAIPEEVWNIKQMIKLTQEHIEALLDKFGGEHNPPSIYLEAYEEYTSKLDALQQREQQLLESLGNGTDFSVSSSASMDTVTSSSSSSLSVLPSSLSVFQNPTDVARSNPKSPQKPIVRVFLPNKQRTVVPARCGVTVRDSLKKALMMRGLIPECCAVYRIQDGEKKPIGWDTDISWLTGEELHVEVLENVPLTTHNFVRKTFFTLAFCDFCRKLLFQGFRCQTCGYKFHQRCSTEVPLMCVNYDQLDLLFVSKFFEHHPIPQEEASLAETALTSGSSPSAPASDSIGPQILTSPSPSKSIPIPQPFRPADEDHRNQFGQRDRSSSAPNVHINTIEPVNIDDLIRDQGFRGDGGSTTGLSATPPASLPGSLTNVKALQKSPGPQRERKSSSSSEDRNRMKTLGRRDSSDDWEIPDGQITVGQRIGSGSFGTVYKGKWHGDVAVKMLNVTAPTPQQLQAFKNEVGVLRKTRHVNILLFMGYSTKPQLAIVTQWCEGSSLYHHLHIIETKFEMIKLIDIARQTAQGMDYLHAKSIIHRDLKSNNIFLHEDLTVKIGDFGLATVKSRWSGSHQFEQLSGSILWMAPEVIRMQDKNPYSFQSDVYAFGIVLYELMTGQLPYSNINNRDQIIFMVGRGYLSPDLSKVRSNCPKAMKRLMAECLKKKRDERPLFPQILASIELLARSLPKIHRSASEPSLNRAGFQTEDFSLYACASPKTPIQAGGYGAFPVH

HeLa = experiment: Antiproliferative activity against human HeLa cells after 2 days by spectrophotometric analysis; type: functional; conditions: 48 h
In short: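 Cells from ATCC were kept in RPMI 1640 with 5% FBS. They were exposed to graded concentrations in DMSO/RPMI for 48 h at 37 C under 5% CO2, then fixed with 50% trichloroacetic acid. Cellular protein was read at 540 nm at time zero and at 48 h, with and without compound. TGI (100% growth inhibition) was taken from the concentration-response curve.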

Tyrosine-protein kinase Lyn (Homo sapiens), sequence (P07948 2-512 limits assumed): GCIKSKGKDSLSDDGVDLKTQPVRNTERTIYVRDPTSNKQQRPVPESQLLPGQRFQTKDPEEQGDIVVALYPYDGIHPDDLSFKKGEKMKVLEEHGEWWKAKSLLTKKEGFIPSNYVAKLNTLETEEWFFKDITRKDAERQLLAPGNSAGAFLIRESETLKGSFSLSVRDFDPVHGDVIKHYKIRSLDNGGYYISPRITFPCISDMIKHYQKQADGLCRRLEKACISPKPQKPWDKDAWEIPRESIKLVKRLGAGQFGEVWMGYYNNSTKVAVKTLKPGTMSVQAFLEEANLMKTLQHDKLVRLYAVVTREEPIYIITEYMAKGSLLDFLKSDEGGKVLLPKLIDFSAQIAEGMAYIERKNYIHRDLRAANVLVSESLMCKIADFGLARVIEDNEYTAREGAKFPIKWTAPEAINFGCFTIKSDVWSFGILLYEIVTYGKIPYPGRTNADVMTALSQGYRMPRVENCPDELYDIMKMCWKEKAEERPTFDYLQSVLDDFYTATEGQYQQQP

With `CC(=O)N1CCN(c2ccc(Nc3ncc(C(F)(F)F)c(N4Cc5cccc(N(C)S(C)(=O)=O)c5C4)n3)cc2)CC1` as the compound, how does the inhibition [1] read?
The inhibition was 69.1%.

What about the inhibition [2] of the same compound?
The inhibition was 90.5%.

What about the inhibition [3] of the same compound?
Its inhibition is 45.1%.

And the inhibition [4]?
Its inhibition is 16.2%.

What about the inhibition [5] of the same compound?
The inhibition was 20.5%.

What about the inhibition [6] of the same compound?
The inhibition was 92.2%.

What about the IC50 (Focal adhesion kinase 1) of the same compound?
Its IC50 is 11 nM.

And the inhibition [7]?
The inhibition was 49%.

What about the inhibition [8] of the same compound?
The inhibition was 26%.

What about the inhibition [9] of the same compound?
The inhibition was 42.2%.

What about the inhibition [10] of the same compound?
Its inhibition is 62.2%.

And the inhibition [11]?
Its inhibition is 66.6%.

What about the inhibition [12] of the same compound?
Its inhibition is 65.5%.

And the GI50 (IMR-32)?
Its GI50 is 260 nM.

What about the inhibition [13] of the same compound?
Its inhibition is 80.6%.

And the inhibition [14]?
Its inhibition is -3.6%.

And the inhibition [15]?
Its inhibition is 88.2%.

And the IC50 [16]?
The IC50 was 25 nM.

What about the inhibition [17] of the same compound?
Its inhibition is 75.4%.

What about the GI50 (HCT-116) of the same compound?
Its GI50 is 420 nM.

And the inhibition [18]?
Its inhibition is 9.8%.

What about the inhibition [19] of the same compound?
The inhibition was 19.3%.

What about the inhibition [20] of the same compound?
Its inhibition is 2%.

And the inhibition [21]?
Its inhibition is 3.6%.

What about the inhibition [22] of the same compound?
Its inhibition is 84.1%.

And the inhibition [23]?
The inhibition was 89.8%.

And the inhibition [24]?
Its inhibition is 6.7%.

What about the GI50 (HeLa) of the same compound?
Its GI50 is 730 nM.

Reference: ChEMBL document CHEMBL4325842, “Design, synthesis, and biological evaluation of novel aminopyrimidinylisoindolines as AXL kinase inhibitors” (Bioorg Med Chem Lett, 2018)
